In ChEMBL document CHEMBL1141765, “Alkaloids from Alangium javanicum and Alangium grisolleoides that mediate Cu2+-dependent DNA strand scission” (J Nat Prod, 2005):
Several values for one entry are separate records, joined by “and”; a condition that tells them apart may be missing. Identical values can stand only once.

Tests used:
Escherichia coli [1] = assay: Induction of DNA strand scission activity against Escherichia coli pBR322 assessed as form 2 DNA levels at 25 uM after 60 mins by electrophoresis in presence of 20 uM Cu2+; assay type: functional
Method in brief: (§1)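 Supercoiled pBR322 plasmid DNA (500 ng) was incubated with compound, with or without 20 µM Cu2+, in 10 mM Tris-HCl, pH 8.0. Compound came from DMSO, final DMSO ≤5%. Incubation was 37 °C for 60 min. Blank (DNA only) and Cu2+-only controls were included. Samples were run on 1.0% agarose gels with ethidium bromide in TBE, pH 8.3. Form I→Form II conversion was quantified by gel densitometry.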

Escherichia coli [2] = assay: Induction of DNA strand scission activity against Escherichia coli pBR322 assessed as form 2 DNA levels at 200 uM after 60 mins by electrophoresis in absence of 20 uM Cu2+; assay type: functional; method in brief: as §1
Escherichia coli [3] = assay: Induction of DNA strand scission activity against Escherichia coli pSP64 assessed as form 2 DNA levels at 10 uM after 2 hrs by electrophoresis in presence of equimolar amount of Cu2+
Escherichia coli [4] = assay: Induction of DNA strand scission activity against Escherichia coli pSP64 assessed as form 2 DNA levels at 200 uM after 2 hrs by electrophoresis in presence of equimolar amount of Cu2+
Escherichia coli [5] = assay: Induction of DNA strand scission activity against Escherichia coli pBR322 assessed as form 2 DNA levels at 10 uM after 60 mins by electrophoresis in presence of 20 uM Cu2+; assay type: functional; method in brief: as §1
Escherichia coli [6] = assay: Induction of DNA strand scission activity against Escherichia coli pBR322 assessed as form 2 DNA levels at 200 uM after 60 mins by electrophoresis in presence of 20 uM Cu2+; assay type: functional; method in brief: as §1
Escherichia coli [7] = assay: Induction of DNA strand scission activity against Escherichia coli pBR322 assessed as form 2 DNA levels at 100 uM after 60 mins by electrophoresis in presence of 20 uM Cu2+; assay type: functional; method in brief: as §1
Escherichia coli [8] = assay: Induction of DNA strand scission activity against Escherichia coli pBR322 assessed as form 2 DNA levels at 50 uM after 60 mins by electrophoresis in presence of 20 uM Cu2+; assay type: functional; method in brief: as §1
Escherichia coli [9] = assay: Induction of DNA strand scission activity against Escherichia coli pSP64 assessed as form 2 DNA levels at 100 uM after 2 hrs by electrophoresis in presence of equimolar amount of Cu2+
Escherichia coli [10] = assay: Induction of DNA strand scission activity against Escherichia coli pBR322 assessed as form 2 DNA levels at 500 uM after 60 mins by electrophoresis in presence of 20 uM Cu2+; assay type: functional; method in brief: as §1
Escherichia coli [11] = assay: Induction of DNA strand scission activity against Escherichia coli pBR322 assessed as form 2 DNA levels at 500 uM after 60 mins by electrophoresis in absence of 20 uM Cu2+; assay type: functional; method in brief: as §1

SMILES	Activity (Escherichia coli [1]) [%]	Activity (Escherichia coli [2]) [%]	Activity (Escherichia coli [3]) [%]	Activity (Escherichia coli [4])	Activity (Escherichia coli [5]) [%]	Activity (Escherichia coli [6]) [%]	Activity (Escherichia coli [7]) [%]	Activity (Escherichia coli [8]) [%]	Activity (Escherichia coli [9])	Activity (Escherichia coli [10]) [%]	Activity (Escherichia coli [11]) [%]
C=C[C@H]1[C@H](O[C@@H]2O[C@H](CO)[C@@H](O)[C@H](O)[C@H]2O)OC=C2C(=O)N3CC[C@@]4(C(=O)Nc5ccccc54)[C@H]3C[C@H]21	16	3	0	43% and 35%	10	58	29	20	28% and 16%	–	–
C=C[C@H]1[C@H](O[C@@H]2O[C@H](CO)[C@@H](O)[C@H](O)[C@H]2O)OC=C2C(=O)N3CC[C@]4(C(=O)Nc5ccccc54)[C@H]3C[C@H]21	–	–	0	7%	–	–	–	–	5%	–	–
C=C[C@H]1[C@H](O[C@@H]2O[C@H](CO)[C@@H](O)[C@H](O)[C@H]2O)OC=C2C(=O)N3CCc4cc(OC)c(O)cc4[C@H]3C[C@H]21	–	–	–	–	14	30	25	18	–	42	3
